These results are taken from ChEMBL document CHEMBL1154608, “Substituted 2-aminothiopen-derivatives: a potential new class of GluR6-antagonists” (Eur J Med Chem, 2010).

The target in data set [1] is Glutamate receptor ionotropic kainate 1 (Homo sapiens) (UniProt P39086). Description: Antagonist activity at human recombinant GluR5 expressed in HEK cells coexpressing aequorine assessed as inhibition of glutamate-induced Ca2+ influx at 10 uM by luminescence reporter assay relative to control. The conditions noted are these: HEK293. (A reporter such as luciferase makes a cellular process visible.)

The target in data set [2] is Glutamate receptor ionotropic kainate 2 (Homo sapiens) (UniProt Q13002). Description: Antagonist activity at human recombinant GluR6 expressed in HEK cells coexpressing aequorine assessed as inhibition of glutamate-induced Ca2+ influx at 10 uM by luminescence reporter assay relative to control. The note with it: HEK293.
The test system of data set [3] is N2a. Description: Cytotoxicity against mouse N2A cells at 100 uM after 24 hrs by MTT assay. Format: cell-based. Put shortly:
(§1)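 Cell viability was measured by MTT in N2A neuroblastoma and COS7 monkey kidney cells after 24 h compound incubation. Formazan was released with lysis buffer and absorbance was read at 590 nm.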
Background: Tetrazolium assays rely on reduction of a dye to a coloured formazan, in cell work by metabolically active cells.

Data set [4] relates to N2a. Nature of the data set: Cytotoxicity against mouse N2A cells at 0.1 to 10 uM after 24 hrs by MTT assay. Type of data set: cell-based. Put shortly:
as §1

A short description of data set [5]: Cytotoxicity against monkey COS7 cells at 100 uM after 24 hrs by MTT assay. The conditions noted are these: chlorocebus aethiops, cos-7, 24 h.
Data set [6] is described as follows: Cytotoxicity against monkey COS7 cells at 0.1 to 10 uM after 24 hrs by MTT assay. The note with it: chlorocebus aethiops, cos-7, 24 h.
Data set [7] addresses Glutamate receptor ionotropic kainate 1 (Homo sapiens) (UniProt P39086). Nature of the data set: Antagonist activity at human recombinant GluR5 expressed in HEK cells coexpressing aequorine assessed as inhibition of glutamate-induced Ca2+ influx at 100 uM by luminescence reporter assay relative to control. The note with it: HEK293.
Data set [8] concerns the target Glutamate receptor ionotropic kainate 2 (Homo sapiens) (UniProt Q13002). Nature of the data set: Antagonist activity at human recombinant GluR6 expressed in HEK cells coexpressing aequorine assessed as inhibition of glutamate-induced Ca2+ influx at 100 uM by luminescence reporter assay relative to control. The conditions noted are these: HEK293.

Chain of Glutamate receptor ionotropic kainate 2 (Homo sapiens) (Q13002 whole entry, looked up): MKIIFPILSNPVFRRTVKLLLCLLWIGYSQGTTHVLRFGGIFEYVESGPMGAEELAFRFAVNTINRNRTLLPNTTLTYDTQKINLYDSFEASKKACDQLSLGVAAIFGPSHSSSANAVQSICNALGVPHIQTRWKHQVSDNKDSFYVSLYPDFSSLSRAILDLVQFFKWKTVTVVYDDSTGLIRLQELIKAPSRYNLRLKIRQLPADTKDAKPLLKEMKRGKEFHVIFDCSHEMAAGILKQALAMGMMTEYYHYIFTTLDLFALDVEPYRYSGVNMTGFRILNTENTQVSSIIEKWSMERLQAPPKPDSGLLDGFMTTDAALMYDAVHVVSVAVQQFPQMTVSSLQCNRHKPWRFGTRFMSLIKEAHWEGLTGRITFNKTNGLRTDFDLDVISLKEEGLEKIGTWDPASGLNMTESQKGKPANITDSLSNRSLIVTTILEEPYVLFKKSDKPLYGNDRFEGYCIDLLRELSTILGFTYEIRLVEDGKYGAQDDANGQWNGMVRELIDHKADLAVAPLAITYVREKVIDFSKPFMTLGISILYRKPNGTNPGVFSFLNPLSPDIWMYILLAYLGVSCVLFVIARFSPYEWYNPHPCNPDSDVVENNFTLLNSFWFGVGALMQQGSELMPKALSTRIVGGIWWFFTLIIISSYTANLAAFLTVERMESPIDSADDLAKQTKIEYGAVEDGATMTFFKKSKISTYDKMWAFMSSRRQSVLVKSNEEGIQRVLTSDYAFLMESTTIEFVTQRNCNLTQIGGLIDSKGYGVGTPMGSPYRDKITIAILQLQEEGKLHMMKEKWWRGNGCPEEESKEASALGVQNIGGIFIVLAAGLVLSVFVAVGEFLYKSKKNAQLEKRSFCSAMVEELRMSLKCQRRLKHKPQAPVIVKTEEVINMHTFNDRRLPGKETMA
Chain of Glutamate receptor ionotropic kainate 1 (Homo sapiens) (P39086 whole entry, looked up): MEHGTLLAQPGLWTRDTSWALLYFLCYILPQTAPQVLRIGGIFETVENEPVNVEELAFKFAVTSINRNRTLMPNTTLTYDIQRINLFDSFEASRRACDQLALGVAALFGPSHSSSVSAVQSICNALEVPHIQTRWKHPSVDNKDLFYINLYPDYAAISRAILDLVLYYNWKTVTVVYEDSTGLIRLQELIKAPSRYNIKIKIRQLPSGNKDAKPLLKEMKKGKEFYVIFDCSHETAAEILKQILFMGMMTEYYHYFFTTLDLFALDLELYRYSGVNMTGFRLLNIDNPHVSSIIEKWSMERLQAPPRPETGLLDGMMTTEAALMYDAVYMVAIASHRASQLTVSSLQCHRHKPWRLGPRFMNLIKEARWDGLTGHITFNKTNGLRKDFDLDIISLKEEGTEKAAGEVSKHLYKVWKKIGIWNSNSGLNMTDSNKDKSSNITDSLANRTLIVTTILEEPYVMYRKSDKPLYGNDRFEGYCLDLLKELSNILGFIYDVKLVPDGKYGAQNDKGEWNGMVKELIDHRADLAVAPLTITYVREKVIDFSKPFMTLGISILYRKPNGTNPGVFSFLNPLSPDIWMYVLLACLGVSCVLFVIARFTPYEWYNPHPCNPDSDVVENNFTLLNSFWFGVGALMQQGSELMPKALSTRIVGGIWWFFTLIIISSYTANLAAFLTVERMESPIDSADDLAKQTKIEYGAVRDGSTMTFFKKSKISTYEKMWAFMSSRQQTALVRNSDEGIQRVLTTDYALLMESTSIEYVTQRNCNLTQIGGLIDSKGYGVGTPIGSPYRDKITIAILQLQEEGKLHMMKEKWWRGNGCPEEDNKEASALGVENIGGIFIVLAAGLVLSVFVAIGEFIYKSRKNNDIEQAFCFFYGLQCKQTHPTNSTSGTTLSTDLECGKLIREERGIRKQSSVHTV

The inhibition is the change of the read-out against control, counted positive when it falls. As for `CCOC(=O)c1c(N=NC#N)sc(-c2ccccc2)c1C`, in data set [1], the inhibition turned out to be 7%.
For the molecule `CCn1c(=O)[nH]c2sc(-c3ccccc3)c(C)c2c1=O`, the values for the inhibition in data set [2] and in data set [1] were 9.5% and 11.8%, respectively.
For `CCSc1nc2sc3c(c2c(=O)[nH]1)CCCC3` the same measures were 4% and 8%.
Consider `CCOC(=O)c1c(N)sc(-c2ccccc2)c1C`, for which the Activity entry is on record as “Toxic” in the data set on N2a [3], “Non-toxic” in the data set on N2a [4], “Toxic” in data set [5] and “Non-toxic” in data set [6]. The inhibition in data set [1] is 12%.
Take `CCCOC(=O)c1c(N)sc(-c2ccccc2)c1C`: the Activity result with N2a [3] is given as “Toxic”; in the data set with N2a [4], “Non-toxic”; in data set [5], “Toxic”; in data set [6], “Non-toxic”. The inhibition in data set [1] amounted to 5%.
As to `CCOC(=O)c1c(N)sc(-c2ccc(F)cc2)c1C`, in data set [1], the inhibition came out at 0%.
Still for that read-out and setting: the figure for `Cc1c(-c2ccccc2)sc(N)c1C#N` is 17%.
For the molecule `CCNC(=O)c1c(N)sc(-c2ccccc2)c1C`, the inhibition in data set [2] is 4%; in data set [1], 9%.
`CCOC(=O)c1c(N)sc(-c2ccccc2Cl)c1C`: the inhibition in data set [1] came out at 10%.
`Oc1nc(S)nc2sc3c(c12)CCCC3`: the inhibition in data set [2] turned out to be 0%; in data set [1], 17%.
In the case of `CCOC(=O)c1c(N=NN2CCOCC2)sc(-c2ccccc2)c1C`, the inhibition in data set [1] stood at 4%.
`COC(=O)c1c(N)sc(-c2ccccc2)c1C`: the Activity entry (in the data set with N2a [4]; in data set [5]; in data set [6]) was “Non-toxic” in each case.
Regarding `CCOC(=O)c1c(N)sc(-c2ccc(OC)cc2)c1C`, in data set [1], the inhibition stood at 1%.
As for `CCOC(=O)Nc1cc(C)c(-c2ccccc2)s1`, the inhibition in data set [2] is 18%; in data set [1] it was 1%.
For `CCSc1nc2sc(-c3ccccc3)c(C)c2c(=O)[nH]1` the same measures were 0% and 1%.
In the case of `Cc1c(-c2ccccc2)sc(N)c1C(=O)OC(C)(C)C`, the inhibition in data set [1] was 4%.
With `Cc1c(-c2ccccc2)sc2[nH]c(=S)[nH]c(=O)c12`, the inhibition in data set [2] is -2%; in data set [1], 10%.
The matching figures for `CCOC(=O)c1c(-n2cccc2)sc(-c2ccccc2)c1C`: 2% and -1%.
`Cc1c(-c2ccccc2)sc(N)c1C(=O)O`: the inhibition in data set [2] is 44%; in data set [7] it was 20%.
`Cc1c(-c2ccccc2)sc(N)c1C(=O)c1ccccc1`: in data set [1], the inhibition stood at 17%.
As to `CCOC(=O)Nc1sc(-c2ccccc2)c(C)c1C(=O)O`, the inhibition in data set [2] came out at 7%; in data set [1], 12%.
For `CCOC(=O)c1c(NC(=O)CNCc2ccccc2)sc(-c2ccccc2)c1C` the same measures were 4% and 25%.
`CCOC(=O)c1c(NC(=O)C(F)(F)F)sc(-c2ccccc2)c1C`: the results for the inhibition in data set [2] and in data set [1] were 20% and 18%, respectively.
The matching figures for `CCNC(=O)Nc1sc2c(c1C(N)=O)CCCC2`: 12% and 0.1%.
With `CCOC(=O)c1c(N)sc(-c2ccccc2)c1-c1ccccc1`, the Activity result in the data set with N2a [3] is listed as “Toxic”; in the data set with N2a [4], “Non-toxic”; in data set [6] it was “Non-toxic”. For the same molecule, in data set [1], the inhibition was determined as 13%.
For `CCOC(=O)c1cc(-c2ccccc2)sc1N`, the inhibition in data set [2] was -1%; in data set [7] it was 25%.
`CCOC(=O)c1c(N=C=S)sc(-c2ccccc2)c1C`: the Activity result in the data set on N2a [3] was “Toxic”; in the data set with N2a [4], “Non-toxic”; in data set [5], “Toxic”; in data set [6], “Non-toxic”. Further, the inhibition in data set [1] stood at 0%.
In the case of `CCOC(=O)c1c(NC(=O)CN2CCOCC2)sc(-c2ccccc2)c1C`, the inhibition was 9% in data set [2] and 14% in data set [1].
The matching figures for `CCOC(=O)C(=O)Nc1sc(-c2ccccc2)c(C)c1C(=O)OCC`: 10% and 4%.
The matching figures for `CCNC(=S)Nc1sc(-c2ccccc2)c(C)c1C(=O)OCC`: -6.5% and 7%.
The matching figures for `CCOC(=O)c1c(NC(C)=O)sc(-c2ccccc2)c1C`: 4% and 3%.
As for `NC(=O)c1c(N)sc2c1CCCC2`, the values for the inhibition in data set [2] and in data set [1] were 13% and 4%, respectively.
For `CCOC(=O)c1c(N)sc2c1CCCC2` the same measures were 11% and 7%.
The matching figures for `CCn1c(=O)[nH]c2sc3c(c2c1=O)CCCC3`: 7.1% and 6%.
For `CCOC(=O)Nc1sc(-c2ccccc2)c(C)c1C(N)=O` the same measures were 12% and 19%.
In the case of `CCOC(=O)c1c(N=NN(C)C)sc(-c2ccccc2)c1C`, in data set [1], the inhibition stood at 10%.
In the case of `CCOC(=O)c1c(NC(=O)c2ccccc2)sc(-c2ccccc2)c1C`, the inhibition in data set [2] is 5%; in data set [1], -3%.
The matching figures for `CCNC(=O)Nc1sc(-c2ccccc2)c(C)c1C(N)=O`: 17% and 5.8%.
For `CCNC(=O)Nc1sc(-c2ccccc2)c(C)c1C(=O)OCC` the same measures were 9% and 0.5%.
For the molecule `Cc1c(-c2ccccc2)sc(N)c1C(N)=O`, the inhibition in data set [8] is 3%; in data set [7], 2%.
Turning to `CCOC(=O)c1c(NC)sc(-c2ccccc2)c1C`, the inhibition in data set [2] was determined as 19%; in data set [1], 4.5%.
In the case of `CCOC(=O)c1c(Cl)sc(-c2ccccc2)c1C`, the inhibition in data set [1] turned out to be 0%.
For `CCOC(=O)Nc1sc2c(c1C(N)=O)CCCC2`, the inhibition is 17% in data set [2] and 14% in data set [1].
